Bioassay records: PubChem BioAssay, Broad Institute
In the library only some 2.7% were active in any assay of this set; here they are far more common.
DENV2 CPE rescue: inhibitors of DENV2 cytopathic effect, primary screen, cell-based, plate reader, single concentration; DENV2-infected cells, cytopathic effect rescue; CPE inhibition, % at 9.99 µM; 350,000 compounds, 1.7% hits; AID 651640, 2012; in the data active = CPE inhibition above about 20%, passing the limit was not always enough; inconclusive = no clear call, values can overlap the other calls; tested in BHK-21 cells
CaV13 ICDI inh: Disruptors of the CACNA1D IQ motif to Ca2+-dependent inactivation inhibitor domain association, primary screening, Förster resonance energy transfer in intact living …; HEK cells, CFP/YFP FRET ICDI-IQ, plate reader, 10 min; percent FRET-ratio fall versus neutral wells; AID 743397; inhibition, % at 12.3 µM; 340,000 compounds, 0.098% hits;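 active = mean replicate inhibition of at least 30% and at least 1% of replicates passing that level; inconclusive = only one of the two criteria is met; inactive = neither criterion is met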
AF4-AF9 inh: inhibitors of AF4 peptide binding to AF9, primary screen, biochemical, AlphaScreen, biotin-AF4 peptide, FLAG-AF9, single point; inhibition, % at 10 µM; 350,000 compounds, 0.47% hits; AID 651704, 2012; Protein AF-9 (Homo sapiens), P42568;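 active = every replicate reaching a set inhibition limit, whatever the replicate mean, cut at about 25% in these data; inconclusive = mean inhibition reaches that limit but some replicates miss it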
Target sequence (P42568 whole entry, looked up): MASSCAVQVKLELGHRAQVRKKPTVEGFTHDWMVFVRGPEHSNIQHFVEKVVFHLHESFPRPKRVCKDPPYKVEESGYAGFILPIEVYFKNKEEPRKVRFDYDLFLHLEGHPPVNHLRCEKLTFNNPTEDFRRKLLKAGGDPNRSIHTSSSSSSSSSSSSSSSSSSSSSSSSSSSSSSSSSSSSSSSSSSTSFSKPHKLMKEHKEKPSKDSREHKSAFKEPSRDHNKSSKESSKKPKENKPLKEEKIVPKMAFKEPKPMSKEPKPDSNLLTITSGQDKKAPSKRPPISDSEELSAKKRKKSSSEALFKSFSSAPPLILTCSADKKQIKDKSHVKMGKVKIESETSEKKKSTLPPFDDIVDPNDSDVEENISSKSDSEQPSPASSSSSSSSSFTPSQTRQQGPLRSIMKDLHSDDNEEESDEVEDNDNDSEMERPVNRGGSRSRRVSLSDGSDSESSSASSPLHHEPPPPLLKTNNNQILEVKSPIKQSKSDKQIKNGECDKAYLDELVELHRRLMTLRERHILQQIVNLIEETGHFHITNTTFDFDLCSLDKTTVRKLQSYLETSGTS
SIRT5 inh: SIRT5 desuccinylase inhibitors, primary screen, biochemical, fluorescence imaging, single point, set 5; NAD-dependent protein deacylase sirtuin-5, mitochondrial (Homo sapiens), Q9NXA8; Purified SirT5, succinyl-peptide AMC, trypsin-coupled fluorescence; inhibition, % at 15 µM; 330,000 compounds, 1.1% hits; in the data active = inhibition above about 15%; inconclusive = no clear call, values can overlap the other calls
S100A4 MyoIIA: inhibitors of S100A4-myosin IIA peptide binding, primary screen, biochemical, fluorescence polarization, TAMRA-MyoIIA peptide; Protein S100-A4 (Homo sapiens), P26447; inhibition, % at 10.7 µM; 360,000 compounds, 0.14% hits; AID 652163, 2013;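 active = mean inhibition of at least 70% across replicates, with every replicate also reaching that level; inconclusive = mean inhibition reaches 70% but some replicates fall short; inactive = mean inhibition below 70%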
Target sequence (P26447 whole entry, looked up): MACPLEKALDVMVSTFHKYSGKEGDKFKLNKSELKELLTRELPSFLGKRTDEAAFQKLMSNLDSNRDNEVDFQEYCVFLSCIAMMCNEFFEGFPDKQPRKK
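Material: human S100A4 monomer with TAMRA-labelled myosin IIA peptide; buffer or medium: HEPES pH 7.2 with CaCl2, KCl, NaCl, DTT, Triton; compound dosing: one concentration per compound; schedule: 5 min incubation before reading; benchmarks: neutral control DMSO, positive control TFP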
Numbers stand for hits; i = inactive; ? = inconclusive; nt = no result shown; + = active, no number; ! = not active in a repeat.

SMILES	DENV2 CPE rescue	CaV13 ICDI inh	AF4-AF9 inh	SIRT5 inh	S100A4 MyoIIA
Cc1ccc2c(c1)CO[C@]21O[C@H](CCO)C[C@H](O)[C@H]1O	44	i	i	i	i
COc1ccc(S(=O)(=O)Nc2ccc3c(c2)CC(=O)N([C@H](C)CO)C[C@@H](C)[C@H](CN(C)Cc2ccc(C(F)(F)F)cc2)O3)cc1	i	nt	i	i	i
Cc1noc(C)c1S(=O)(=O)Nc1cccc2c1O[C@H](CN(C)Cc1ccccc1)[C@H](C)CN([C@@H](C)CO)C2=O	i	nt	i	i	i
C[C@H]1CN([C@@H](C)CO)C(=O)Cc2cc(NC(=O)Nc3ccccc3)ccc2O[C@@H]1CN(C)S(=O)(=O)c1cn(C)cn1	i	nt	i	i	i
O=C(N[C@@H]1CC[C@@H](CCn2cc(C3(O)CCCC3)nn2)O[C@H]1CO)C1CCCC1	21	nt	i	i	i
COc1cccc(S(=O)(=O)N2CC[C@@H]3[C@@H](CO)Nc4ccc(C#Cc5ccccc5)cc4[C@@H]32)c1	i	nt	i	i	102.8
CCNCc1cc(Br)c(OCC(=O)Nc2ccccc2)c(OC)c1	nt	i	nt	nt	nt
COc1cc(N(C)C)ccc1[C@]1(O)C(=O)N(C)c2ccc(Br)cc21	i	i	i	i	i
O=C(C1=C[C@H](c2ccc3c(c2)OCO3)C[C@H](OCCCCO)O1)N1CCN(Cc2ccc3c(c2)OCO3)CC1	44.1	i	i	i	i
COc1ccc(NC(=O)N(C)C[C@H]2Oc3ccc(NS(=O)(=O)c4ccc(OC)cc4)cc3CC(=O)N([C@H](C)CO)C[C@H]2C)cc1	i	nt	i	19.8	i
COc1cccc(OC)c1-c1cnc(NC(C)=O)cn1	24	i	i	nt	i
CSCC[C@H](NC(=O)OC(C)(C)C)C(=O)N1CCC(C(=O)N[C@@H](C)C(=O)NC(C)c2ccccc2)CC1 (some centres not stated)	i	nt	i	nt	i
O=C(Nc1ccccc1C(=O)O)c1ccc2c(c1)C(=O)N(c1cccc([N+](=O)[O-])c1)C2=O	i	i	i	18.4	i
Cc1ccc(S(=O)(=O)Nc2ccc3c(c2)C(=O)N([C@H](C)CO)C[C@H](C)[C@@H](CN(C)S(=O)(=O)c2cn(C)cn2)OCCCC[C@@H](C)O3)cc1	i	nt	i	i	i
CCCC#Cc1cnc2c(c1)C(=O)N([C@@H](C)CO)C[C@H](C)[C@@H](CN(C)CCC)O2	i	nt	i	i	i
O=C(NCCOc1ccccc1)C1CCC(=O)N(CCCN2CCOCC2)C1 (configuration not stated)	i	i	i	i	i
O=C(O)c1ccc(-c2ccc(/C=C3\NC(=O)N(Cc4ccc(Cl)cc4)C3=O)o2)cc1	i	47.9	i	i	i
Cc1cccc(N2CCCC2=Nc2ccc(Br)cc2C#N)c1	nt	i	nt	nt	nt
CCN1CCN(S(=O)(=O)c2ccc(Cl)c(C(=O)NC3CCCC3)c2)CC1	i	i	i	i	i
Cc1nc2ccccc2c2oc(C(=O)NCCN3CCN(C)CC3)cc12	22	i	i	nt	i
C[C@H]1CN([C@@H](C)CO)C(=O)c2c(c3ccccc3n2C)-c2ccccc2CO[C@@H]1CN(C)C(=O)Nc1ccccc1C(F)(F)F	i	nt	i	i	i
CC(C(=O)NC(N)=O)N1C(=O)NC(c2ccccc2)(c2ccccc2)C1=O (configuration not stated)	i	i	i	18.9	i
Cc1noc(C)c1NC(=O)Nc1ccc2c(c1)C(=O)N([C@@H](C)CO)C[C@H](C)[C@H](CN(C)C(=O)Nc1cccc3ccccc13)O2	i	nt	i	i	i
COc1ccc(C2Nc3ccccc3C(=O)N2Cc2ccccc2)cc1 (configuration not stated)	i	i	i	i	i
CNC(=O)C1(C)C=CC2(CCCCC2)N1C(=O)OC (configuration not stated)	22	i	i	nt	i
SMILES	DENV2 CPE rescue	CaV13 ICDI inh	AF4-AF9 inh	SIRT5 inh	S100A4 MyoIIA
COc1ccc(C(C)(NC(C)=O)c2nc(-c3cccc(F)c3)cs2)cc1 (configuration not stated)	29	i	i	nt	i
CO[C@H]1CN(C)C(=O)c2cc(NS(=O)(=O)c3cccc(C)c3)ccc2OC[C@@H](C)NC[C@@H]1C	i	nt	i	i	i
Cc1ccc(S(=O)(=O)Nc2ccc3c(c2)C(=O)N([C@H](C)CO)C[C@H](C)[C@H](CN(C)S(=O)(=O)c2c(C)noc2C)OCCCC[C@H](C)O3)cc1	31	nt	i	i	i
CCCC(=O)Nc1ccc2c(c1)C(=O)N(C)C[C@H](OC)[C@H](C)CN(Cc1ccccc1)[C@H](C)CO2	i	nt	i	i	96.2
CC(C)NC(=O)Nc1cccc2c1O[C@H](CN(C)CC1CC1)[C@@H](C)CN([C@H](C)CO)C2=O	i	nt	i	i	i
Cc1noc(C)c1CSCC(=O)Nc1ccccc1N1CCCC1	i	i	i	16	i
C[C@@H]1CN([C@@H](C)CO)C(=O)c2cc(C#CC3CCCC3)cnc2O[C@@H]1CN(C)C(=O)c1ccncc1	i	nt	i	i	i
CC(C)c1ccc(NC(=O)C(c2ccc3c(c2)OCO3)N2CCCCC2)cc1 (configuration not stated)	i	i	i	i	i
[N-]=[N+]=Nc1ccccc1C[C@]1(C(=O)NCc2ccccc2)COC(c2ccc(OCCCO)cc2)=N1	i	nt	i	i	i
O=C1NC(=S)S/C1=C\C=C\c1ccc([N+](=O)[O-])o1	i	i	i	25	i
C[N+](C)(C)CCN1CCc2ccccc21	i	i	i	22	i
C[C@H]1CCCCO[C@H](CN(C)CC2CC2)[C@@H](C)CN([C@@H](C)CO)C(=O)c2cc(NC(=O)Nc3ccc4c(c3)OCO4)ccc2O1	i	nt	35	i	i
C[C@@H]1CN([C@@H](C)CO)C(=O)c2cc(NC(=O)Cc3cn(C)c4ccccc34)ccc2O[C@H]1CN(C)S(C)(=O)=O	i	nt	i	i	i
N=c1oc2cc(O)ccc2cc1C(=O)Nc1ccc(Br)cc1	i	+	i	i	i
Cc1cccc(-c2ccc(C3[C@H]4CNC[C@@H]3N4C(=O)Nc3ccc(F)cc3)cc2)c1 (some centres not stated)	28!	nt	i	i	i
CNC[C@H]1Oc2ccc(N(C)C)cc2CC(=O)N([C@H](C)CO)C[C@H]1C	i	nt	i	i	i
O=C(NC1CCCCCCC1)c1ccc(CNc2c(N3CCOCC3)c(=O)c2=O)cc1	i	i	40	i	i
CO[C@@H]1CN(C)C(=O)c2ccc(NC(=O)C3CC3)cc2OC[C@@H](C)N(Cc2cccnc2)C[C@H]1C	i	nt	i	i	i
CC(C)CC#Cc1ccc2c(c1)O[C@@H](CN(C)C(=O)Nc1ccccc1)[C@@H](C)CN([C@H](C)CO)S2(=O)=O	i	nt	i	i	117.3
O=C(C[C@H]1CC[C@@H](NC(=O)CN2CCOCC2)[C@H](CO)O1)NCc1cccc(F)c1	i	nt	i	i	i
C[C@H](CO)N1C[C@H](C)[C@@H](CN(C)C(=O)CN(C)C)Oc2ncc(C#Cc3ccncc3)cc2C1=O	i	nt	i	i	i
O=C(NC1CCCCCCC1O)c1ccccc1 (configuration not stated)	i	i	i	16	i
COc1ccc(S(=O)(=O)N(C)C[C@H]2Oc3c(NC(=O)Nc4ccc(C(F)(F)F)cc4)cccc3C(=O)N([C@H](C)CO)C[C@H]2C)cc1	i	nt	i	i	i
